Hits are enriched below; roughly 0.77% of the tested compounds scored in any of these assays.
hIAP activ: human IAP activation; purified human IAP, CDP-Star luminescence, 30 min; active compounds read high; 1 = vehicle-only enzyme, 0 = enzyme-free background; P09923; 330,000 compounds, 0.16% hits; activation factor at 10 µM;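 active means activation factor of the enzyme at least 2-fold when tested at 20 µM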
Target sequence (P09923 whole entry, looked up): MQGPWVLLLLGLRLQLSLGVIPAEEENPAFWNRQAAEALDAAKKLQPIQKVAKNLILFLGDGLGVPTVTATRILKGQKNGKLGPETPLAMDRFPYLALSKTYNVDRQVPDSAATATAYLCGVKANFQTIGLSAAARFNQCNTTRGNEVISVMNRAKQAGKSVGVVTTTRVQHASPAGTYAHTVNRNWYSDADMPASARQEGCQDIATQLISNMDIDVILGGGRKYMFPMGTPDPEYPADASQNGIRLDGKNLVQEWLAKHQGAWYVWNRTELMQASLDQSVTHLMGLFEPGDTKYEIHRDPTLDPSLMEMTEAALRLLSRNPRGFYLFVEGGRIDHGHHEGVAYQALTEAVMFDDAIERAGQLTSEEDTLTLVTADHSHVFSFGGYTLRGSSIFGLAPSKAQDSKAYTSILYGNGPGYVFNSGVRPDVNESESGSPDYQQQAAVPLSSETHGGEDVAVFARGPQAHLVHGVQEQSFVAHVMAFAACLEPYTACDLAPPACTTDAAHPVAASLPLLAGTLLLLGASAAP
bIAP inhibitor: intestinal alkaline phosphatase (bovine) inhibition. purified bovine IAP, CDP-star luminescence, 30 min. inhibition, % at 20 µM. 190,000 tested, under 10 active;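 active means over 50% inhibition of intestinal alkaline phosphatase at 20 µM in the single-dose screen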
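Incubation: 30 min reaction at room temperature / Material: purified bovine intestinal alkaline phosphatase (IAP) enzyme / Input: enzyme at 1/65,000,000 dilution / Dosing: 20 µM single dose / Signal: CDP-star luminescence signal / Reagent: CDP-star chemiluminescent phosphatase substrate, 30 µM final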
bIAP activator: intestinal alkaline phosphatase (bovine) activation; purified bovine IAP, CDP-star luminescence, 30 min; active compounds read high; fold of DMSO-control signal, blank-subtracted; activation factor at 20 µM; AID 1016; 200,000 compounds, 0.17% hits;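 active means activation factor of 2 or more at 20 µM, a signal rise over negative controls twice the positive control's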
mIAP activ: mouse IAP activation; muIAP, CDP-Star luminescence, 30 min; active compounds read high; 1 = vehicle-only enzyme signal, 0 = enzyme-free wells; activation factor at 10 µM; 330,000 compounds, 0.24% hits; AID 2805;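 active means activation factor of at least 2 at 20 µM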
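System: mouse IAP enzyme. Reagent: CDP-Star chemiluminescent phosphatase substrate. Benchmarks: DMSO wells, no-enzyme wells. Times: 30 min enzyme-substrate-compound incubation at room temperature. Detection: luminescence from enzymatic CDP-Star hydrolysis. Doses: test compounds delivered from DMSO solution.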
hIAP block: human IAP inhibition. P09923. purified IAP, CDP-Star luminescence, 30 min. inhibition, % at 10 µM. 330,000 compounds, 0.12% hits. AID 2544;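 active means inhibition reaching a set limit with compound at 10 µM in the primary screen, cut at about 35% in these data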;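 further: plate controls were DMSO wells with enzyme for no effect and no-enzyme buffer wells for full effect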
mIAP block: blocks mouse intestinal alkaline phosphatase | purified mouse IAP, CDP-Star luminescence, 30 min | inhibition, % at 10 µM | 330,000 compounds, 0.2% hits;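 active means inhibition of at least 40% at 10 µM in the primary screen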;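 further: plate controls were DMSO with enzyme for no effect and no enzyme wells for full effect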
Starred values were filed as active, the others as inactive; / = no result given.

SMILES	hIAP activ	bIAP inhibitor	bIAP activator	mIAP activ	hIAP block	mIAP block
Cn1c(=O)[nH]c(=O)c2c1nc(NCCCn1ccnc1)n2CCOc1ccccc1	1.14	-289.5	3.9*	1.07	-13.6	-7.0
Cc1ccc(OS(=O)(=O)c2c(C)nn(C)c2Cl)c(C)c1	0.998	/	/	0.944	0.2	5.6
N#Cc1sc2nc(C3CC3)cc(-c3ccccc3)c2c1N	1.29	14.9	0.9	1.14	-29.1	-14.2
Cc1ccc(NC(=O)CC(C(=O)O)c2ccccc2)cc1 (configuration not stated)	1.13	19.5	0.8	1.15	-13.1	-15.0
O=C(Cc1cccc2ccccc12)N/N=C/c1ccc(OC(=O)/C=C/c2ccco2)cc1	0.938	6.9	0.9	0.366	6.2	63.4*
O=C(CCCSc1ccccc1)Nc1nc(-c2ccco2)c(-c2ccco2)s1	/	-4.4	1	/	/	/
Cn1c(=O)[nH]c(=O)c2c1nc(NCCCn1ccnc1)n2Cc1ccccc1	1.23	-147.6	2.5*	1.11	-23.1	-10.6
Cc1onc(-c2ccccc2)c1NC(=O)Nc1ccc(OC(F)F)cc1	0.999	/	/	2*	0.1	-100.1
Cc1cc(C)n(C(=O)CN2C(=O)CCC2=O)n1	1.07	13.8	0.9	1.04	-6.8	-4.1
CCCCN(C(=O)CCCc1nc2ccccc2c(=O)[nH]1)c1c(N)n(CC(C)C)c(=O)[nH]c1=O	1.12	/	/	1.07	-12.2	-6.6
COc1cccc(Oc2ccc(S(=O)(=O)N3CCOCC3)cc2[N+](=O)[O-])c1	1.04	/	/	0.931	-3.8	6.9
CC(Cc1cccs1)NC(=O)Nc1ccc(Cl)c(Cl)c1 (configuration not stated)	1	/	0.5	4.01*	-0.2	-301.2
COc1cccc(C2CN(c3ccc(F)cc3F)N=C2c2cccs2)c1OC (configuration not stated)	1.03	10.2	0.9	2.04*	-3.1	-104.1
CC(NC(=O)NC1CCCCC1)C(c1cccs1)N1CCOCC1 (configuration not stated)	0.871	12.5	0.9	1.05	12.9	-5.5
Cc1c(CCOC(=O)c2cccc([N+](=O)[O-])c2)sc[n+]1CC(=O)c1ccccc1	0.848	/	0.4	0.572	15.2	42.8*
Cc1cc(O)c(CN(C)C)c2c1C(=O)/C(=C/c1ccco1)O2	1.04	/	/	0.815	-4.1	18.5
FC(F)(F)c1cccc(NC(=S)NCC2COc3ccccc3O2)c1 (configuration not stated)	1.13	-6.0	1.1	3.58*	-13.4	-257.5
S=C(NCc1ccc2[nH]c3c(c2c1)CCCC3)Nc1ccccc1	1	12.7	0.9	2.23*	-0.4	-122.6
Cn1cc(CN2CCC(n3nccc3NC(=O)CCc3ccccc3)CC2)cn1	1.13	/	/	1.04	-13.1	-4.1
S=C(NCc1ccccc1)NCc1cccc(CNC(=S)NCc2ccccc2)c1	0.936	6.3	0.9	2.4*	6.4	-139.7
Cc1nnsc1C(=O)N/N=C/c1ccccc1	1.26	-450.2	5.5*	0.979	-26.5	2.1
CCOc1cc(/C=C(\C#N)C(=O)NCc2cccnc2)ccc1O	0.836	25.8	0.7	0.92	16.4	8.0
CCN(CC)CCn1c(=N)n(CC(=O)c2ccc(C)cc2)c2ccccc21	1.03	/	/	0.591	-2.8	40.9*
Cc1onc(-c2ccccc2)c1C(=O)Nc1ccc(OC(C)C)cc1	1.12	15.7	0.8	1.02	-12.1	-2.2
CCCCNC(=S)Nc1ccc(C(F)(F)F)cc1	1.1	-28.6	1.3	2.21*	-9.9	-121.1
SMILES	hIAP activ	bIAP inhibitor	bIAP activator	mIAP activ	hIAP block	mIAP block
Cc1ccc(S(=O)(=O)N(C)C)cc1NC(=S)NC1CCCC(C)C1C (configuration not stated)	1.12	0.5	1	2.83*	-12.2	-183.5
Cn1c(CNc2ccc(Cl)cc2)nc2ccccc21	0.99	35.4	0.6	1.16	1.1	-16.3
CC(=O)C[C@H]1c2ccccc2S(=O)(=O)N1c1ccccc1	0.995	/	/	1.08	0.5	-8.0
O=C(NCCCN1CCOCC1)C(=O)N/N=C/c1ccccc1Cl	0.863	/	/	0.948	13.7	5.2
CCS(=O)(=O)c1ccc(C(=O)NC2CC2)c(Cl)c1Cl	1.07	7.0	0.9	0.994	-7.4	0.6
Fc1cc(Br)ccc1NC(=S)NCCc1ccccc1	1.08	8.1	0.9	2.19*	-7.8	-118.8
Cc1ccc(NC(=O)NCCCc2ccccc2)cc1	0.956	26.8	0.7	2.17*	4.4	-116.9
Cc1cc(NC(=O)Nc2cccc(Cl)c2)n(-c2ccccn2)n1	1.17	/	/	1.68	-16.6	-67.9
CCOC(=O)c1cc(-c2ccccc2)n(CC(=O)Nc2cc(OC)cc(OC)c2)c1C	1.17	/	0.5	2.16*	-16.9	-116.1
CCOc1ccc(N(CC(=O)Nc2ccc(C)c(C)c2)S(=O)(=O)c2c(C)noc2C)cc1	1.04	8.5	0.9	2.08*	-4.1	-108.2
CC(OC(=O)CN1C(=O)NC2(CCCC2)C1=O)c1ccc(F)cc1 (configuration not stated)	1.03	/	/	1.06	-2.6	-5.9
Cc1ccc(NC(=O)CCC(=O)Nc2nnc(C3CCCCC3)s2)cc1	0.734	/	/	1.04	26.6	-4.2
COc1ccc(S(=O)(=O)N2CCC(C(=O)Nc3cccc(Cl)c3)CC2)cc1OC	1.11	0.9	1	2.76*	-10.7	-176.0
S=C(Nc1ccc(Oc2ccccc2)cc1)NC1CCCCC1	0.962	5.9	0.9	3.5*	3.8	-250.4
Oc1ccc(Br)cc1-c1cc(-c2ccco2)[nH]n1	1.14	0.4	1	0.758	-14.1	24.2
COc1ccc(/C=C(\C#N)C(=O)Nc2cccc3ncccc23)cc1OC	1.15	/	/	1.14	-15.4	-13.8
O=C(NCc1ccc(Cl)cc1Cl)C1CCN(S(=O)(=O)c2ccc3c(c2)OCCCO3)CC1	1.63	18.6	0.8	2.62*	-63.3	-161.5
CCc1ccccc1NC(=O)Nc1ccc(F)cc1	1.1	11.7	0.9	1.22	-9.8	-22.0
O=C([C@H](Cc1ccccc1)N1C(=O)c2ccccc2C1=O)N1CCOCC1	0.954	/	/	1.05	4.6	-5.2
O=C(Nc1ccc(F)cc1)Nc1ccccc1N1CCCCC1	1.11	/	/	2.61*	-11.4	-161.1
CCOc1ccc2nc(NCCCNC(=O)c3cc(OC)c(OC)c(OC)c3)c(C#N)cc2c1	1.72	/	/	2.01*	-71.9	-100.9

Assay outcomes: PubChem, Sanford-Burnham Center for Chemical Genomics
